According to ChEMBL document CHEMBL1255293, “In vitro susceptibility of various genotypic strains of Toxoplasma gondii to pyrimethamine, sulfadiazine, and atovaquone” (Antimicrob Agents Chemother, 2008):
≈ marks a conversion by molar mass, not a printed value.

What was measured:
Format in all cases: functional, organism-based
Toxoplasma gondii [1] = experiment: Antimicrobial activity against Toxoplasma gondii RH harboring DHPS Ex2, E474D/Ex4, R560K/Ex5, 580 sil Gly; A597E/627 sil Glu mutant gene and DHFR Ex3, 156 sil Leu mutant gene infected in human MRC-5 cells after 72 hrs by ELISA; details: MRC5, 72 h
In short: (§1)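 Tachyzoites freshly harvested from THP-1 cultures inoculated at 0.4 to 1 tachyzoite/10 cells, adjusted per strain, onto confluent MRC-5 fibroblasts. Drugs were stocked at 1 mg/ml in 50% methanol-50% acetone, diluted in RPMI, and added 3 h post-inoculation in four to eight replicate wells. Incubation was 72 h, then methanol fixation. Read-out was ELISA with rabbit anti-Toxoplasma serum and peroxidase anti-rabbit conjugate, TMB substrate, OD 405 nm. IC50 came from linear regression of OD versus log concentration; experiments were run in duplicate.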

Toxoplasma gondii [2] = experiment: Antimicrobial activity against Toxoplasma gondii ME49 infected in human MRC-5 cells infected in human MRC-5 cells after 72 hrs by ELISA; details: ME49, MRC5, 72 h
In short: (§2)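 Confluent MRC-5 fibroblasts (3.5 x 10^4 to 4 x 10^4 cells/well) inoculated with tachyzoites freshly harvested from THP-1 cultures, 0.4 to 1 tachyzoite/10 cells adjusted per strain for nonconfluent foci at 72 h. Drugs (stock 1 mg/ml in 50% methanol-50% acetone, diluted in RPMI) added 3 h post-inoculation, four to eight replicate wells per dilution. Cultures incubated 72 h.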

Toxoplasma gondii [3] = experiment: Antimicrobial activity against Toxoplasma gondii ENT harboring DHPS Ex2, E474D/Ex3, 156 sil Leu/Ex4, R560K/Ex5, 580 sil Gly/A597E/627 sil Glu mutant gene and DHFR Ex3, 156 sil Leu mutant gene infected in human MRC-5 cells after 72 hrs by ELISA; details: MRC5, 72 h; in short: as §1
Toxoplasma gondii [4] = experiment: Antimicrobial activity against Toxoplasma gondii B1 harboring DHPS Ex2, E474D/Ex4, R560K/Ex5, 580 sil Gly/ A597E/627 sil Glu mutant gene and DHFR Ex3, 156 sil Leu mutant gene infected in human MRC-5 cells after 72 hrs by ELISA; details: B1, MRC5, 72 h; in short: as §1
Toxoplasma gondii [5] = experiment: Antimicrobial activity against Toxoplasma gondii isolate GRE-1995-MAE infected in human MRC-5 cells after 72 hrs by ELISA; details: MRC5, 72 h; in short: as §2
Toxoplasma gondii [6] = experiment: Antimicrobial activity against Toxoplasma gondii isolate TRS-2004-REV infected in human MRC-5 cells after 72 hrs by ELISA; details: MRC5, 72 h; in short: as §2
Toxoplasma gondii [7] = experiment: Antimicrobial activity against Toxoplasma gondii isolate RMS-1994-LEF harboring DHPS Ex2, E474D/Ex4, R560K/Ex5, 580 sil Gly; A597E/627 sil Glu mutant gene and DHFR Ex3, 204 sil Ala mutant gene infected in human MRC-5 cells after 72 hrs by ELISA; details: MRC5, 72 h; in short: as §1
Toxoplasma gondii [8] = experiment: Antimicrobial activity against Toxoplasma gondii NED infected in human MRC-5 cells after 72 hrs by ELISA; details: MRC5, 72 h; in short: as §2
Toxoplasma gondii [9] = experiment: Antimicrobial activity against Toxoplasma gondii isolate TOU-1998-TRI infected in human MRC-5 cells after 72 hrs by ELISA; details: MRC5, 72 h; in short: as §2
Toxoplasma gondii [10] = experiment: Antimicrobial activity against Toxoplasma gondii isolate RMS-2003-DJO infected in human MRC-5 cells after 72 hrs by ELISA; details: MRC5, 72 h; in short: as §2
Toxoplasma gondii [11] = experiment: Antimicrobial activity against Toxoplasma gondii isolate GUY-2003-MEL harboring DHPS Ex2, E474D/Ex4, R560K/Ex5, 580 sil Gly/ A597E/627 sil Glu mutant gene and DHFR Ex2, 145 sil Val mutant gene infected in human MRC-5 cells after 72 hrs by ELISA; details: MRC5, 72 h; in short: as §1
Toxoplasma gondii [12] = experiment: Antimicrobial activity against Toxoplasma gondii isolate PSP-2005-MUP infected in human MRC-5 cells after 72 hrs by ELISA; details: MRC5, 72 h; in short: as §2
Toxoplasma gondii [13] = experiment: Antimicrobial activity against Toxoplasma gondii isolate RMS-2001-MAU infected in human MRC-5 cells after 72 hrs by ELISA; details: MRC5, 72 h; in short: as §2
Toxoplasma gondii [14] = experiment: Antimicrobial activity against Toxoplasma gondii isolate GRE-1998-TRA infected in human MRC-5 cells after 72 hrs by ELISA; details: MRC5, 72 h; in short: as §2
Toxoplasma gondii [15] = experiment: Antimicrobial activity against Toxoplasma gondii isolate RMS-2005-HAG infected in human MRC-5 cells after 72 hrs by ELISA; details: MRC5, 72 h; in short: as §2
Toxoplasma gondii [16] = experiment: Antimicrobial activity against Toxoplasma gondii isolate RMS-1995-ABE harboring DHPS Ex5, A587V mutant gene infected in human MRC-5 cells after 72 hrs by ELISA; details: MRC5, 72 h; in short: as §1

Structure (SMILES) | IC50 (Toxoplasma gondii [1]) [µg/mL] | IC50 (Toxoplasma gondii [2]) [µg/mL] | IC50 (Toxoplasma gondii [3]) [µg/mL] | IC50 (Toxoplasma gondii [4]) [µg/mL] | IC50 (Toxoplasma gondii [5]) [µg/mL] | IC50 (Toxoplasma gondii [6]) [µg/mL] | IC50 (Toxoplasma gondii [7]) [µg/mL] | IC50 (Toxoplasma gondii [8]) [µg/mL] | IC50 (Toxoplasma gondii [9]) [µg/mL] | IC50 (Toxoplasma gondii [10]) [µg/mL] | IC50 (Toxoplasma gondii [11]) [µg/mL] | IC50 (Toxoplasma gondii [12]) [µg/mL] | IC50 (Toxoplasma gondii [13]) [µg/mL] | IC50 (Toxoplasma gondii [14]) [µg/mL] | IC50 (Toxoplasma gondii [15]) [µg/mL] | IC50 (Toxoplasma gondii [16]) [µg/mL]
CCc1nc(N)nc(N)c1-c1ccc(Cl)cc1 [PYRIMETHAMINE] | 0.1 (≈ 0.402 µM) | 0.09 (≈ 0.362 µM) | 0.34 (≈ 1.37 µM) | 0.35 (≈ 1.41 µM) | 0.11 (≈ 0.442 µM) | 0.18 (≈ 0.724 µM) | 0.07 (≈ 0.281 µM) | 0.19 (≈ 0.764 µM) | 0.15 (≈ 0.603 µM) | 0.09 (≈ 0.362 µM) | 0.25 (≈ 1.01 µM) | 0.14 (≈ 0.563 µM) | 0.12 (≈ 0.482 µM) | 0.39 (≈ 1.57 µM) | 0.11 (≈ 0.442 µM) | 0.17 (≈ 0.684 µM)
Nc1ccc(S(=O)(=O)Nc2ncccn2)cc1 [SULFADIAZINE] | 6.52 (≈ 26.1 µM) | 6.55 (≈ 26.2 µM) | 4.28 (≈ 17.1 µM) | > 50 | 14.9 (≈ 59.7 µM) | 6.26 (≈ 25 µM) | 9.65 (≈ 38.6 µM) | 9.25 (≈ 37 µM) | 2.95 (≈ 11.8 µM) | 4.9 (≈ 19.6 µM) | 5.35 (≈ 21.4 µM) | 18.8 (≈ 75.1 µM) | > 50 | 16.8 (≈ 67.3 µM) | 6.7 (≈ 26.8 µM) | > 50
O=C1C(O)=C([C@H]2CC[C@H](c3ccc(Cl)cc3)CC2)C(=O)c2ccccc21 [ATOVAQUONE] | 0.05 (≈ 0.136 µM) | 0.05 (≈ 0.136 µM) | 0.07 (≈ 0.191 µM) | 0.1 (≈ 0.273 µM) | 0.03 (≈ 0.0818 µM) | 0.07 (≈ 0.191 µM) | 0.04 (≈ 0.109 µM) | 0.03 (≈ 0.0818 µM) | 0.07 (≈ 0.191 µM) | 0.08 (≈ 0.218 µM) | 0.04 (≈ 0.109 µM) | 0.06 (≈ 0.164 µM) | 0.06 (≈ 0.164 µM) | 0.05 (≈ 0.136 µM) | 0.04 (≈ 0.109 µM) | 0.11 (≈ 0.3 µM)
